Data as given in ChEMBL document CHEMBL1138827, “Design of new cognition enhancers: from computer prediction to synthesis and biological evaluation” (2004).

Columns and labels:
[1] = tested on: Rattus norvegicus; experiment: Effect on increase in reflex latent time after administration of 1 mg/kg of the compound; format: functional
In short: (§1)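 Rats (180-200 g), scopolamine-induced amnesia in a step-through passive avoidance task. Scopolamine 2 mg/kg ip 15 min before training; test substance suspended in 0.5% Tween-80, given ip at 1 or 10 mg/kg 30 min before training; vehicle controls. Retention tested 24 h later: latency to enter dark chamber (max 180 s) and % animals not entering. n=12 per group.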

[2] = tested on: Rattus norvegicus; experiment: Effect on latency to enter dark chamber after administration of 1 mg/kg of the compound; format: functional; in short: as §1
[3] = tested on: Rattus norvegicus; experiment: Effect on number of animals not entering the dark chamber after administration of 10 mg/kg of the compound
[4] = tested on: Rattus norvegicus; experiment: Effect on increase in reflex latent time after administration of 10 mg/kg of the compound; format: functional; in short: as §1
[5] = tested on: Rattus norvegicus; experiment: Effect on increase in reflex latent time after administration of 600 mg/kg of the compound; format: functional
[6] = tested on: Rattus norvegicus; experiment: Effect on increase in reflex latent time after administration of 400 mg/kg of the compound; format: functional
[7] = species: Rattus norvegicus; experiment: […]; format: functional; conditions: dose 400 mg/kg

SMILES	Time [1]	Number [2]	Time [2]	Number [3]	Number [4]	Number [5]	Time [6]	Number [7]
Oc1ccc(/C=N/c2nc3ccccc3s2)cc1	104 s	58%	15 s	0%				
CC(=O)N1CCOC1c1cccc(Cl)c1 (configuration not stated)	25 s	0%	103 s		58%			
O=[N+]([O-])c1ccc(/C=N/c2nc(-c3ccccc3)cs2)cc1	157 s	58%	88 s	42%				
C(=N\c1nc(-c2ccccc2)cs1)/c1ccccc1	12 s	0%	68 s	33%				
Cc1csc(/N=C/c2ccc([N+](=O)[O-])cc2)n1	76 s	42%	126 s	50%				
O=[N+]([O-])c1ccc(/C=N/c2nccs2)cc1	68 s	42%	129 s	50%				
Clc1ccc(/C=N/c2nccs2)cc1	61 s	25%	123 s	66%				
Oc1ccc(/C=N/c2nccs2)cc1	96 s	42%	41 s	14%				
NC(=O)CN1CCCC1=O [PIRACETAM]						58%	75 s	33%
CN1[C@@H]2C[C@@H](OC(=O)[C@H](CO)c3ccccc3)C[C@H]1[C@@H]1O[C@@H]12 [SCOPOLAMINE]	53 s	17%						
